Assay results reported in ChEMBL document CHEMBL4689842, “EUbOPEN Chemogenomics Library wave 1” (2021).

Test system: U2OS
Test: Multiplex assay against U2OS
Format: toxicity, cell-based
Conditions: human
In short: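 Compound was added to live cells that had been stained at seeding with Hoechst33342, BioTracker Green Microtubule Cytoskeleton Dye, MitoTracker Red and Annexin V Alexa Fluor 680, and imaging followed on a CQ1 microscope at 37°C and 5% CO2. CellPathfinder machine-learning gating divided cells into Hoechst high-intensity objects or normal cells, normal cells into healthy, pyknosed or fragmented nuclei, and pyknosed cells into mitotic or apoptotic. Tubulin, mitochondrial-mass and membrane-permeability phenotypes are per cents of healthy-nucleus cells.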

[1] = 12 h, 1 µM, compound concentration 1 uM, replicate 1
[2] = 12 h, 1 µM, compound concentration 1 uM, replicate 2
[3] = 12 h, 10 µM, compound concentration 10 uM, replicate 1
[4] = 12 h, 10 µM, compound concentration 10 uM, replicate 2
[5] = 24 h, 1 µM, compound concentration 1 uM, replicate 1
[6] = 24 h, 1 µM, compound concentration 1 uM, replicate 2
[7] = 24 h, 10 µM, compound concentration 10 uM, replicate 1
[8] = 24 h, 10 µM, compound concentration 10 uM, replicate 2
[9] = 48 h, 1 µM, compound concentration 1 uM, replicate 1
[10] = 48 h, 1 µM, compound concentration 1 uM, replicate 2
[11] = 48 h, 10 µM, compound concentration 10 uM, replicate 1
[12] = 48 h, 10 µM, compound concentration 10 uM, replicate 2

O=C(Nc1ccc(-n2nc(-c3cccnc3)cc2C(F)(F)F)cn1)c1ccc(-c2ccccc2)c(F)c1 [BI 2049]
Population Apoptotic (%) [1]: 63%
Population Fragmented Nuclei (%) [1]: 12%
Population Healthy Nuclei (%) [1]: 74%
Population Hoechst High Intensity Objects (%) [1]: 12%
Population Membrane Permeable-Phenotype (%) [1]: 6%
Population Mitochondria Different-Phenotype (%) [1]: 10%
Population Mitotic Cells (%) [1]: 36%
Population Normal (%) [1]: 87%
Population Pyknosed Nuclei (%) [1]: 12%
Population Tubulin-Different-Phenotype (%) [1]: 12%
Total Cell Count [1]: 99
Population Apoptotic (%) [2]: 50%
Population Fragmented Nuclei (%) [2]: 4%
Population Healthy Nuclei (%) [2]: 85%
Population Hoechst High Intensity Objects (%) [2]: 8%
Population Membrane Permeable-Phenotype (%) [2]: 3%
Population Mitochondria Different-Phenotype (%) [2]: 7%
Population Mitotic Cells (%) [2]: 50%
Population Normal (%) [2]: 91%
Population Pyknosed Nuclei (%) [2]: 9%
Population Tubulin-Different-Phenotype (%) [2]: 44%
Total Cell Count [2]: 69
Population Apoptotic (%) [3]: 30%
Population Fragmented Nuclei (%) [3]: 13%
Population Healthy Nuclei (%) [3]: 69%
Population Hoechst High Intensity Objects (%) [3]: 9%
Population Membrane Permeable-Phenotype (%) [3]: 6%
Population Mitochondria Different-Phenotype (%) [3]: 24%
Population Mitotic Cells (%) [3]: 70%
Population Normal (%) [3]: 90%
Population Pyknosed Nuclei (%) [3]: 17%
Population Tubulin-Different-Phenotype (%) [3]: 35%
Total Cell Count [3]: 129
Population Apoptotic (%) [4]: 0%
Population Fragmented Nuclei (%) [4]: 18%
Population Healthy Nuclei (%) [4]: 81%
Population Hoechst High Intensity Objects (%) [4]: 6%
Population Membrane Permeable-Phenotype (%) [4]: 4%
Population Mitochondria Different-Phenotype (%) [4]: 12%
Population Mitotic Cells (%) [4]: 0%
Population Normal (%) [4]: 93%
Population Pyknosed Nuclei (%) [4]: 0%
Population Tubulin-Different-Phenotype (%) [4]: 8%
Total Cell Count [4]: 65
Population Apoptotic (%) [5]: 60%
Population Fragmented Nuclei (%) [5]: 8%
Population Healthy Nuclei (%) [5]: 79%
Population Hoechst High Intensity Objects (%) [5]: 5%
Population Membrane Permeable-Phenotype (%) [5]: 3%
Population Mitochondria Different-Phenotype (%) [5]: 6%
Population Mitotic Cells (%) [5]: 40%
Population Normal (%) [5]: 94%
Population Pyknosed Nuclei (%) [5]: 11%
Population Tubulin-Different-Phenotype (%) [5]: 13%
Total Cell Count [5]: 136
Population Apoptotic (%) [6]: 25%
Population Fragmented Nuclei (%) [6]: 7%
Population Healthy Nuclei (%) [6]: 83%
Population Hoechst High Intensity Objects (%) [6]: 7%
Population Membrane Permeable-Phenotype (%) [6]: 4%
Population Mitochondria Different-Phenotype (%) [6]: 9%
Population Mitotic Cells (%) [6]: 75%
Population Normal (%) [6]: 92%
Population Pyknosed Nuclei (%) [6]: 8%
Population Tubulin-Different-Phenotype (%) [6]: 37%
Total Cell Count [6]: 96
Population Apoptotic (%) [7]: 34%
Population Fragmented Nuclei (%) [7]: 10%
Population Healthy Nuclei (%) [7]: 71%
Population Hoechst High Intensity Objects (%) [7]: 5%
Population Membrane Permeable-Phenotype (%) [7]: 6%
Population Mitochondria Different-Phenotype (%) [7]: 21%
Population Mitotic Cells (%) [7]: 65%
Population Normal (%) [7]: 94%
Population Pyknosed Nuclei (%) [7]: 18%
Population Tubulin-Different-Phenotype (%) [7]: 19%
Total Cell Count [7]: 135
Population Apoptotic (%) [8]: 0%
Population Fragmented Nuclei (%) [8]: 11%
Population Healthy Nuclei (%) [8]: 84%
Population Hoechst High Intensity Objects (%) [8]: 3%
Population Membrane Permeable-Phenotype (%) [8]: 4%
Population Mitochondria Different-Phenotype (%) [8]: 13%
Population Mitotic Cells (%) [8]: 100%
Population Normal (%) [8]: 96%
Population Pyknosed Nuclei (%) [8]: 3%
Population Tubulin-Different-Phenotype (%) [8]: 10%
Total Cell Count [8]: 82
Population Apoptotic (%) [9]: 33%
Population Fragmented Nuclei (%) [9]: 9%
Population Healthy Nuclei (%) [9]: 82%
Population Hoechst High Intensity Objects (%) [9]: 5%
Population Mitochondria Different-Phenotype (%) [9]: 12%
Population Mitotic Cells (%) [9]: 66%
Population Normal (%) [9]: 94%
Population Pyknosed Nuclei (%) [9]: 7%
Population Tubulin-Different-Phenotype (%) [9]: 10%
Total Cell Count [9]: 200
Population Apoptotic (%) [10]: 22%
Population Fragmented Nuclei (%) [10]: 2%
Population Healthy Nuclei (%) [10]: 91%
Population Hoechst High Intensity Objects (%) [10]: 3%
Population Membrane Permeable-Phenotype (%) [10]: 1%
Population Mitochondria Different-Phenotype (%) [10]: 10%
Population Mitotic Cells (%) [10]: 77%
Population Normal (%) [10]: 96%
Population Pyknosed Nuclei (%) [10]: 6%
Population Tubulin-Different-Phenotype (%) [10]: 41%
Total Cell Count [10]: 146
Population Apoptotic (%) [11]: 63%
Population Fragmented Nuclei (%) [11]: 8%
Population Healthy Nuclei (%) [11]: 74%
Population Hoechst High Intensity Objects (%) [11]: 3%
Population Membrane Permeable-Phenotype (%) [11]: 7%
Population Mitochondria Different-Phenotype (%) [11]: 13%
Population Mitotic Cells (%) [11]: 36%
Population Normal (%) [11]: 96%
Population Pyknosed Nuclei (%) [11]: 17%
Population Tubulin-Different-Phenotype (%) [11]: 11%
Total Cell Count [11]: 181
Population Apoptotic (%) [12]: 11%
Population Fragmented Nuclei (%) [12]: 7%
Population Healthy Nuclei (%) [12]: 85%
Population Hoechst High Intensity Objects (%) [12]: 2%
Population Membrane Permeable-Phenotype (%) [12]: 3%
Population Mitochondria Different-Phenotype (%) [12]: 11%
Population Mitotic Cells (%) [12]: 88%
Population Normal (%) [12]: 97%
Population Pyknosed Nuclei (%) [12]: 7%
Population Tubulin-Different-Phenotype (%) [12]: 6%
Total Cell Count [12]: 128
